Test system: U2OS
Assay: Multiplex assay against U2OS
Type: toxicity, cell-based
Conditions: human
How it was run: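 Live cells carried four stains from seeding: Hoechst33342, BioTracker Green Microtubule Cytoskeleton Dye, MitoTracker Red and Annexin V Alexa Fluor 680. They were imaged on a CQ1 microscope at 37°C and 5% CO2 after compound addition. Using CellPathfinder machine-learning gating, cells were split into Hoechst high-intensity objects or normal cells, normal cells into healthy, pyknosed or fragmented nuclei, and pyknosed cells into mitotic or apoptotic; tubulin, mitochondrial-mass and membrane-permeability phenotypes are per cents of healthy-nucleus cells.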

[1] = 12 h, 1 µM, compound concentration 1 uM, replicate 1
[2] = 12 h, 1 µM, compound concentration 1 uM, replicate 2
[3] = 12 h, 10 µM, compound concentration 10 uM, replicate 1
[4] = 12 h, 10 µM, compound concentration 10 uM, replicate 2
[5] = 24 h, 1 µM, compound concentration 1 uM, replicate 1
[6] = 24 h, 1 µM, compound concentration 1 uM, replicate 2
[7] = 24 h, 10 µM, compound concentration 10 uM, replicate 1
[8] = 24 h, 10 µM, compound concentration 10 uM, replicate 2
[9] = 48 h, 1 µM, compound concentration 1 uM, replicate 1
[10] = 48 h, 1 µM, compound concentration 1 uM, replicate 2
[11] = 48 h, 10 µM, compound concentration 10 uM, replicate 1
[12] = 48 h, 10 µM, compound concentration 10 uM, replicate 2

Compound: C[C@H](N)COC(=O)[C@@H](CCCCN)NC(=O)Cc1c(-c2ccc3ccccc3c2)[nH]c2c1ccc1ccccc12
- Population Apoptotic (%) [1]: 73%
- Population Fragmented Nuclei (%) [1]: 26%
- Population Healthy Nuclei (%) [1]: 66%
- Population Hoechst High Intensity Objects (%) [1]: 3%
- Population Membrane Permeable-Phenotype (%) [1]: 6%
- Population Mitochondria Different-Phenotype (%) [1]: 3%
- Population Mitotic Cells (%) [1]: 26%
- Population Normal (%) [1]: 96%
- Population Pyknosed Nuclei (%) [1]: 6%
- Population Tubulin-Different-Phenotype (%) [1]: 3%
- Total Cell Count [1]: 244
- Population Apoptotic (%) [2]: 75%
- Population Fragmented Nuclei (%) [2]: 14%
- Population Healthy Nuclei (%) [2]: 78%
- Population Hoechst High Intensity Objects (%) [2]: 0%
- Population Membrane Permeable-Phenotype (%) [2]: 4%
- Population Mitochondria Different-Phenotype (%) [2]: 2%
- Population Mitotic Cells (%) [2]: 25%
- Population Normal (%) [2]: 99%
- Population Tubulin-Different-Phenotype (%) [2]: 4%
- Total Cell Count [2]: 128
- Population Apoptotic (%) [3]: 78%
- Population Fragmented Nuclei (%) [3]: 23%
- Population Healthy Nuclei (%) [3]: 69%
- Population Hoechst High Intensity Objects (%) [3]: 2%
- Population Membrane Permeable-Phenotype (%) [3]: 5%
- Population Mitochondria Different-Phenotype (%) [3]: 1%
- Population Mitotic Cells (%) [3]: 21%
- Population Normal (%) [3]: 97%
- Population Pyknosed Nuclei (%) [3]: 7%
- Population Tubulin-Different-Phenotype (%) [3]: 3%
- Total Cell Count [3]: 279
- Population Apoptotic (%) [4]: 50%
- Population Fragmented Nuclei (%) [4]: 24%
- Population Healthy Nuclei (%) [4]: 73%
- Population Hoechst High Intensity Objects (%) [4]: 0%
- Population Membrane Permeable-Phenotype (%) [4]: 17%
- Population Mitochondria Different-Phenotype (%) [4]: 3%
- Population Mitotic Cells (%) [4]: 50%
- Population Normal (%) [4]: 100%
- Population Pyknosed Nuclei (%) [4]: 1%
- Population Tubulin-Different-Phenotype (%) [4]: 5%
- Total Cell Count [4]: 106
- Population Apoptotic (%) [5]: 83%
- Population Fragmented Nuclei (%) [5]: 22%
- Population Healthy Nuclei (%) [5]: 68%
- Population Hoechst High Intensity Objects (%) [5]: 2%
- Population Membrane Permeable-Phenotype (%) [5]: 3%
- Population Mitochondria Different-Phenotype (%) [5]: 1%
- Population Mitotic Cells (%) [5]: 16%
- Population Normal (%) [5]: 97%
- Population Pyknosed Nuclei (%) [5]: 8%
- Population Tubulin-Different-Phenotype (%) [5]: 2%
- Total Cell Count [5]: 292
- Population Apoptotic (%) [6]: 90%
- Population Fragmented Nuclei (%) [6]: 16%
- Population Healthy Nuclei (%) [6]: 77%
- Population Hoechst High Intensity Objects (%) [6]: 1%
- Population Membrane Permeable-Phenotype (%) [6]: 6%
- Population Mitotic Cells (%) [6]: 10%
- Population Normal (%) [6]: 98%
- Population Pyknosed Nuclei (%) [6]: 5%
- Population Tubulin-Different-Phenotype (%) [6]: 3%
- Total Cell Count [6]: 170
- Population Apoptotic (%) [7]: 81%
- Population Fragmented Nuclei (%) [7]: 19%
- Population Healthy Nuclei (%) [7]: 73%
- Population Hoechst High Intensity Objects (%) [7]: 2%
- Population Membrane Permeable-Phenotype (%) [7]: 5%
- Population Mitochondria Different-Phenotype (%) [7]: 1%
- Population Mitotic Cells (%) [7]: 18%
- Population Normal (%) [7]: 97%
- Population Pyknosed Nuclei (%) [7]: 6%
- Population Tubulin-Different-Phenotype (%) [7]: 2%
- Total Cell Count [7]: 337
- Population Apoptotic (%) [8]: 100%
- Population Fragmented Nuclei (%) [8]: 17%
- Population Healthy Nuclei (%) [8]: 79%
- Population Membrane Permeable-Phenotype (%) [8]: 11%
- Population Mitochondria Different-Phenotype (%) [8]: 3%
- Population Mitotic Cells (%) [8]: 0%
- Population Pyknosed Nuclei (%) [8]: 2%
- Population Tubulin-Different-Phenotype (%) [8]: 6%
- Total Cell Count [8]: 142
- Population Apoptotic (%) [9]: 79%
- Population Fragmented Nuclei (%) [9]: 16%
- Population Healthy Nuclei (%) [9]: 78%
- Population Hoechst High Intensity Objects (%) [9]: 1%
- Population Membrane Permeable-Phenotype (%) [9]: 2%
- Population Mitochondria Different-Phenotype (%) [9]: 2%
- Population Mitotic Cells (%) [9]: 20%
- Population Normal (%) [9]: 98%
- Population Pyknosed Nuclei (%) [9]: 5%
- Population Tubulin-Different-Phenotype (%) [9]: 2%
- Total Cell Count [9]: 440
- Population Apoptotic (%) [10]: 73%
- Population Fragmented Nuclei (%) [10]: 17%
- Population Healthy Nuclei (%) [10]: 73%
- Population Hoechst High Intensity Objects (%) [10]: 2%
- Population Membrane Permeable-Phenotype (%) [10]: 3%
- Population Mitochondria Different-Phenotype (%) [10]: 4%
- Population Mitotic Cells (%) [10]: 26%
- Population Normal (%) [10]: 97%
- Population Pyknosed Nuclei (%) [10]: 8%
- Population Tubulin-Different-Phenotype (%) [10]: 1%
- Total Cell Count [10]: 231
- Population Apoptotic (%) [11]: 90%
- Population Fragmented Nuclei (%) [11]: 14%
- Population Healthy Nuclei (%) [11]: 74%
- Population Hoechst High Intensity Objects (%) [11]: 4%
- Population Membrane Permeable-Phenotype (%) [11]: 6%
- Population Mitochondria Different-Phenotype (%) [11]: 1%
- Population Mitotic Cells (%) [11]: 9%
- Population Normal (%) [11]: 95%
- Population Pyknosed Nuclei (%) [11]: 10%
- Population Tubulin-Different-Phenotype (%) [11]: 2%
- Total Cell Count [11]: 505
- Population Fragmented Nuclei (%) [12]: 16%
- Population Healthy Nuclei (%) [12]: 77%
- Population Membrane Permeable-Phenotype (%) [12]: 16%
- Population Mitochondria Different-Phenotype (%) [12]: 2%
- Population Mitotic Cells (%) [12]: 10%
- Population Pyknosed Nuclei (%) [12]: 5%
- Population Tubulin-Different-Phenotype (%) [12]: 6%
- Total Cell Count [12]: 184

From ChEMBL document CHEMBL5058577, “EUbOPEN Chemogenomics Library 2 (Multiplex)” (2022)
